ChEMBL document CHEMBL3817745, “Structure-Activity Relationship for the 4(3H)-Quinazolinone Antibacterials” (J Med Chem, 2016)

Assays:
Type in all cases: functional
Enterococcus faecium = test: Antibacterial activity against Enterococcus faecium NCTC 7171 incubated for 16 to 20 hrs by microdilution method
Outline: (§1)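 CLSI broth microdilution. 2-fold serial dilutions were made in cation-adjusted Mueller–Hinton broth, with 5% lysed horse blood added for Streptococcus strains, in triplicate. Inoculum 5×10^5 CFU/mL. Plates incubated 36 °C for 16–20 h. MIC taken as the lowest concentration visibly inhibiting growth.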

Klebsiella pneumoniae = test: Antibacterial activity against Klebsiella pneumoniae ATCC 700603 incubated for 16 to 20 hrs by microdilution method; outline: as §1
Acinetobacter baumannii = test: Antibacterial activity against Acinetobacter baumannii ATCC 17961 incubated for 16 to 20 hrs by microdilution method; outline: as §1
Pseudomonas aeruginosa = test: Antibacterial activity against Pseudomonas aeruginosa […] incubated for 16 to 20 hrs by microdilution method; outline: as §1
Escherichia coli = test: Antibacterial activity against Escherichia coli ATCC 25922 incubated for 16 to 20 hrs by microdilution method; outline: as §1
Klebsiella aerogenes = test: Antibacterial activity against Enterobacter aerogenes ATCC 35029 incubated for 16 to 20 hrs by microdilution method; outline: as §1

| Structure (SMILES) | MIC (Enterococcus faecium) | MIC (Klebsiella pneumoniae) | MIC (Acinetobacter baumannii) | MIC (Pseudomonas aeruginosa) | MIC (Escherichia coli) | MIC (Klebsiella aerogenes) |
| --- | --- | --- | --- | --- | --- | --- |
| O=c1c2ccccc2nc(/C=C/c2ccc([N+](=O)[O-])cc2)n1-c1ccc(O)cc1 | ≥ 8 µg/mL | ≥ 16 µg/mL | ≥ 16 µg/mL | ≥ 16 µg/mL | ≥ 16 µg/mL | ≥ 16 µg/mL |
| O=c1c2cc(O)ccc2nc(/C=C/c2ccc(F)cc2)n1-c1cccc(O)c1 | ≥ 8 µg/mL | ≥ 16 µg/mL | ≥ 16 µg/mL | ≥ 16 µg/mL | ≥ 16 µg/mL | ≥ 16 µg/mL |
| COC(=O)Nc1cccc(-n2c(/C=C/c3ccc(C#N)cc3)nc3ccccc3c2=O)c1 | ≥ 8 µg/mL | ≥ 16 µg/mL | ≥ 16 µg/mL | ≥ 16 µg/mL | ≥ 16 µg/mL | ≥ 16 µg/mL |
| COc1ncccc1CNc1cccc(-n2c(/C=C/c3ccc(C#N)cc3)nc3ccccc3c2=O)c1 | ≥ 8 µg/mL | ≥ 16 µg/mL | ≥ 16 µg/mL | ≥ 16 µg/mL | ≥ 16 µg/mL | ≥ 16 µg/mL |
| O=c1c2ccccc2nc(/C=C/c2cccc(F)c2)n1-c1cccc(O)c1 | ≥ 8 µg/mL | ≥ 16 µg/mL | ≥ 16 µg/mL | ≥ 16 µg/mL | ≥ 16 µg/mL | ≥ 16 µg/mL |
| CC(=O)Oc1ccc(-n2c(/C=C/c3ccc([N+](=O)[O-])cc3)nc3ccccc3c2=O)cc1 | ≥ 8 µg/mL | ≥ 16 µg/mL | ≥ 16 µg/mL | ≥ 16 µg/mL | ≥ 16 µg/mL | ≥ 16 µg/mL |
| CS(=O)(=O)NCc1cccc(-n2c(/C=C/c3ccc(C#N)cc3)nc3ccccc3c2=O)c1 | ≥ 8 µg/mL | ≥ 16 µg/mL | ≥ 16 µg/mL | ≥ 16 µg/mL | ≥ 16 µg/mL | ≥ 16 µg/mL |
| N#Cc1ccc(/C=C/c2nc3ccccc3c(=O)n2-c2cccc(C(=O)NCCC(=O)O)c2)cc1 | ≥ 8 µg/mL | ≥ 16 µg/mL | ≥ 16 µg/mL | ≥ 16 µg/mL | ≥ 16 µg/mL | ≥ 16 µg/mL |
| O=c1c2ccccc2nc(/C=C/c2ccc([N+](=O)[O-])cc2)n1-c1ccccc1O | ≥ 8 µg/mL | ≥ 16 µg/mL | ≥ 16 µg/mL | ≥ 16 µg/mL | ≥ 16 µg/mL | ≥ 16 µg/mL |
| CC(=O)Oc1cccc(-n2c(/C=C/c3ccc([N+](=O)[O-])cc3)nc3ccccc3c2=O)c1 | ≥ 8 µg/mL | ≥ 16 µg/mL | ≥ 16 µg/mL | ≥ 16 µg/mL | ≥ 16 µg/mL | ≥ 16 µg/mL |
| N#Cc1ccc(/C=C/c2nc3ccccc3c(=O)n2-c2cccc(F)c2)cc1 | ≥ 8 µg/mL | ≥ 16 µg/mL | ≥ 16 µg/mL | ≥ 16 µg/mL | ≥ 16 µg/mL | ≥ 16 µg/mL |
| N#Cc1ccc(/C=C/c2nc3ccccc3c(=O)n2-c2cccc([N+](=O)[O-])c2)cc1 | ≥ 8 µg/mL | ≥ 16 µg/mL | ≥ 16 µg/mL | ≥ 16 µg/mL | ≥ 16 µg/mL | ≥ 16 µg/mL |
| CC(=O)OCCCn1c(/C=C/c2ccc(C#N)cc2)nc2ccccc2c1=O | ≥ 8 µg/mL | ≥ 16 µg/mL | ≥ 16 µg/mL | ≥ 16 µg/mL | ≥ 16 µg/mL | ≥ 16 µg/mL |
| O=c1c2ccccc2nc(/C=C/C2CCCCC2)n1-c1cccc(O)c1 | ≥ 8 µg/mL | ≥ 16 µg/mL | ≥ 16 µg/mL | ≥ 16 µg/mL | ≥ 16 µg/mL | ≥ 16 µg/mL |
| O=c1c2ccccc2nc(/C=C/c2cccc([N+](=O)[O-])c2)n1-c1cccc(O)c1 | ≥ 8 µg/mL | ≥ 16 µg/mL | ≥ 16 µg/mL | ≥ 16 µg/mL | ≥ 16 µg/mL | ≥ 16 µg/mL |
| CC(C)c1ccc(/C=C/c2nc3ccccc3c(=O)n2-c2cccc(O)c2)cc1 | ≥ 8 µg/mL | ≥ 16 µg/mL | ≥ 16 µg/mL | ≥ 16 µg/mL | ≥ 16 µg/mL | ≥ 16 µg/mL |
| O=c1c2ccccc2nc(/C=C/c2ccc([N+](=O)[O-])cc2)n1-c1cccc(O)c1 | ≥ 8 µg/mL | ≥ 16 µg/mL | ≥ 16 µg/mL | ≥ 16 µg/mL | ≥ 16 µg/mL | ≥ 16 µg/mL |
| CC(C)Nc1cccc(-n2c(/C=C/c3ccc(C#N)cc3)nc3ccccc3c2=O)c1 | ≥ 8 µg/mL | ≥ 16 µg/mL | ≥ 16 µg/mL | ≥ 16 µg/mL | ≥ 16 µg/mL | ≥ 16 µg/mL |
| Cc1ccc(/C=C/c2nc3ccccc3c(=O)n2-c2cccc(O)c2)cc1 | ≥ 8 µg/mL | ≥ 16 µg/mL | ≥ 16 µg/mL | ≥ 16 µg/mL | ≥ 16 µg/mL | ≥ 16 µg/mL |
| N#Cc1ccc(/C=C/c2nc3ccccc3c(=O)n2-c2cc[nH]n2)cc1 | ≥ 8 µg/mL | ≥ 16 µg/mL | ≥ 16 µg/mL | ≥ 16 µg/mL | ≥ 16 µg/mL | ≥ 16 µg/mL |
| O=c1c2cc(Br)ccc2nc(/C=C/c2ccc([N+](=O)[O-])cc2)n1-c1cccc(O)c1 | ≥ 8 µg/mL | ≥ 16 µg/mL | ≥ 16 µg/mL | ≥ 16 µg/mL | ≥ 16 µg/mL | ≥ 16 µg/mL |
| COC(=O)CCNC(=O)c1cccc(-n2c(/C=C/c3ccc(C#N)cc3)nc3ccccc3c2=O)c1 | ≥ 8 µg/mL | ≥ 16 µg/mL | ≥ 16 µg/mL | ≥ 16 µg/mL | ≥ 16 µg/mL | ≥ 16 µg/mL |

The remaining lines, values ahead:

| MIC (Enterococcus faecium) | MIC (Klebsiella pneumoniae) | MIC (Acinetobacter baumannii) | MIC (Pseudomonas aeruginosa) | MIC (Escherichia coli) | MIC (Klebsiella aerogenes) | Structure (SMILES) |
| --- | --- | --- | --- | --- | --- | --- |
| ≥ 8 µg/mL | ≥ 16 µg/mL | ≥ 16 µg/mL | ≥ 16 µg/mL | ≥ 16 µg/mL | ≥ 16 µg/mL | COC(=O)Cc1ccc(/C=C/c2nc3ccccc3c(=O)n2-c2cccc(C(=O)O)c2)cc1 |
| ≥ 8 µg/mL | ≥ 16 µg/mL | ≥ 16 µg/mL | ≥ 16 µg/mL | ≥ 16 µg/mL | ≥ 16 µg/mL | O=C(O)c1cccc(-n2c(/C=C/c3ccc(Cl)cc3)nc3ccncc3c2=O)c1 |
| ≥ 8 µg/mL | ≥ 16 µg/mL | ≥ 16 µg/mL | ≥ 16 µg/mL | ≥ 16 µg/mL | ≥ 16 µg/mL | O=C(O)c1cccc(-n2c(/C=C/c3ccc(F)c(Cl)c3)nc3ccccc3c2=O)c1 |
| ≥ 8 µg/mL | ≥ 16 µg/mL | ≥ 16 µg/mL | ≥ 16 µg/mL | ≥ 16 µg/mL | ≥ 16 µg/mL | O=C(O)c1cccc(-n2c(/C=C/c3ccc(F)c(F)c3)nc3ccccc3c2=O)c1 |
| ≥ 8 µg/mL | ≥ 16 µg/mL | ≥ 16 µg/mL | ≥ 16 µg/mL | ≥ 16 µg/mL | ≥ 16 µg/mL | NC(=O)c1cccc(-n2c(/C=C/c3ccc(F)cc3)nc3ccccc3c2=O)c1 |
| ≥ 8 µg/mL | ≥ 16 µg/mL | ≥ 16 µg/mL | ≥ 16 µg/mL | ≥ 16 µg/mL | ≥ 16 µg/mL | O=C(O)c1cccc(-n2c(/C=C/c3ccc(C#CCO)cc3)nc3ccccc3c2=O)c1 |
| ≥ 8 µg/mL | ≥ 16 µg/mL | ≥ 16 µg/mL | ≥ 16 µg/mL | ≥ 16 µg/mL | ≥ 16 µg/mL | CS(=O)(=O)c1ccc(/C=C/c2nc3ccccc3c(=O)n2-c2cccc(C(=O)O)c2)cc1 |
| ≥ 8 µg/mL | ≥ 16 µg/mL | ≥ 16 µg/mL | ≥ 16 µg/mL | ≥ 16 µg/mL | ≥ 16 µg/mL | N#Cc1ccc(/C=C/c2nc3ccncc3c(=O)n2-c2cccc(O)c2)cc1 |
| ≥ 8 µg/mL | ≥ 16 µg/mL | ≥ 16 µg/mL | ≥ 16 µg/mL | ≥ 16 µg/mL | ≥ 16 µg/mL | N#Cc1ccc(/C=C/c2nc3ccncc3c(=O)n2-c2cccc(C(N)=O)c2)cc1 |
| ≥ 8 µg/mL | ≥ 16 µg/mL | ≥ 16 µg/mL | ≥ 16 µg/mL | ≥ 16 µg/mL | ≥ 16 µg/mL | N#Cc1ccc(/C=C/c2nc3cc(N)ccc3c(=O)n2-c2cccc(C(=O)O)c2)cc1 |
| ≥ 8 µg/mL | ≥ 16 µg/mL | ≥ 16 µg/mL | ≥ 16 µg/mL | ≥ 16 µg/mL | ≥ 16 µg/mL | O=C(O)c1cccc(-n2c(/C=C/c3ccc(F)cc3)nc3ccncc3c2=O)c1 |
| ≥ 8 µg/mL | ≥ 16 µg/mL | ≥ 16 µg/mL | ≥ 16 µg/mL | ≥ 16 µg/mL | ≥ 16 µg/mL | CC(=O)OCC#Cc1ccc(/C=C/c2nc3ccccc3c(=O)n2-c2cccc(C(=O)O)c2)cc1 |
| ≥ 8 µg/mL | ≥ 16 µg/mL | ≥ 16 µg/mL | ≥ 16 µg/mL | ≥ 16 µg/mL | ≥ 16 µg/mL | N#Cc1ccc(/C=C/c2nc3ccccc3c(=O)n2-c2cccc(C(=O)NCc3cccnc3)c2)cc1 |
| ≥ 8 µg/mL | ≥ 16 µg/mL | ≥ 16 µg/mL | ≥ 16 µg/mL | ≥ 16 µg/mL | ≥ 16 µg/mL | NC(=O)c1cccc(-n2c(/C=C/c3ccc(Cl)cc3)nc3ccncc3c2=O)c1 |
| ≥ 8 µg/mL | ≥ 16 µg/mL | ≥ 16 µg/mL | ≥ 16 µg/mL | ≥ 16 µg/mL | ≥ 16 µg/mL | O=c1c2cnccc2nc(/C=C/c2ccc(Cl)cc2)n1-c1cccc(O)c1 |
| ≥ 8 µg/mL | ≥ 16 µg/mL | ≥ 16 µg/mL | ≥ 16 µg/mL | ≥ 16 µg/mL | ≥ 16 µg/mL | O=c1c2cnccc2nc(/C=C/c2ccc(F)cc2)n1-c1cccc(O)c1 |
| ≥ 8 µg/mL | ≥ 16 µg/mL | ≥ 16 µg/mL | ≥ 16 µg/mL | ≥ 16 µg/mL | ≥ 16 µg/mL | N#Cc1ccc(/C=C/c2nc3ccccc3c(=O)n2-c2cccc(CC(=O)O)c2)cc1 |
| ≥ 8 µg/mL | ≥ 16 µg/mL | ≥ 16 µg/mL | ≥ 16 µg/mL | ≥ 16 µg/mL | ≥ 16 µg/mL | NC(=O)c1cccc(-n2c(/C=C/c3ccc(F)cc3)nc3ccncc3c2=O)c1 |
| ≥ 8 µg/mL | ≥ 16 µg/mL | ≥ 16 µg/mL | ≥ 16 µg/mL | ≥ 16 µg/mL | ≥ 16 µg/mL | N#Cc1ccc(/C=C/c2nc3ccncc3c(=O)n2-c2cccc(C(=O)O)c2)cc1 |
| ≥ 8 µg/mL | ≥ 16 µg/mL | ≥ 16 µg/mL | ≥ 16 µg/mL | ≥ 16 µg/mL | ≥ 16 µg/mL | O=C(NCCO)c1cccc(-n2c(/C=C/c3ccc(F)cc3)nc3ccccc3c2=O)c1 |
